Data set [1] can be described thus: Apparent permeability across apical to basolateral side in human Caco2 cells at 10 uM after 60 mins by LC/MS/MS analysis. In kind it is ADME, cell-based. The conditions noted are these: Caco-2. A digest of the protocol: (§1)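 Caco-2 monolayer permeability measured in both directions, apical-to-basolateral and basolateral-to-apical. Reported as P_app (×10−⁶ cm/s), given as A−B/B−A pairs.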
For orientation: Caco-2 cells form a polarised layer with tight junctions and transporters.

Data set [2] can be described thus: Drug uptake in Sprague-Dawley rat brain at 3 mg/kg, po measured at 1 hr. The conditions noted are these: read-out: Drug uptake. Type of data set: ADME, organism-based. A digest of the protocol: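 Rats dosed orally at 3 mg/kg. Brain drug concentration (μM) measured at 1 h post-dose.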
Data set [3] addresses Voltage-gated inwardly rectifying potassium channel KCNH2 (Homo sapiens, UniProt Q12809). In words: Displacement of [3H]-astemizole from human ERG expressed in HEK293 cells after 60 mins by scintillation counting analysis. Type of data set: cell-based.
The nature of data set [4]: Volume of distribution at steady state in Sprague-Dawley rat. In kind it is ADME, organism-based. The conditions noted are these: in vivo, read-out: Vdss.
Data set [5] deals with Voltage-gated L-type calcium channel (Rattus norvegicus, UniProt P22002+Q02485+P27732). In words: Binding affinity to rat L-type calcium channel at 1 uM.
Data set [6] can be described thus: Oral bioavailability in Sprague-Dawley rat at 10 mg/kg. The conditions noted are these: in vivo. In kind it is ADME, organism-based.
The nature of data set [7]: Half life in Sprague-Dawley rat at 1 mg/kg, iv. In kind it is ADME, organism-based. The conditions noted are these: in vivo.
Data set [8] can be described thus: Apparent permeability across basolateral to apical side in human Caco2 cells at 10 uM […] by LC/MS/MS analysis. Type of data set: ADME, cell-based. The conditions noted are these: Caco-2. An outline of the steps:
as §1

The next data set has as its system Rattus norvegicus. The data set is described as follows: Ex vivo histamine H3 receptor occupancy in Sprague-Dawley rat striatum at 3 mg/kg, po measured at 1 hr by autoradiographic analysis. In kind it is functional. An outline of the steps:
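After a 3 mg/kg oral dose in rats, ex vivo H3 receptor occupancy was determined by autoradiography at 1 h. Values are mean ± SD.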

A short description of data set [9]: Clearance in Sprague-Dawley rat. Type of data set: ADME, organism-based. The conditions noted are these: in vivo.
Data set [10] in a line: Metabolic stability in Sprague-Dawley rat liver microsomes assessed as compound remaining at 1 uM after 15 mins. In kind it is ADME. The conditions noted are these: read-out: Stability. An outline of the steps: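 Rat liver microsomes incubated with compound for 15 min. Stability expressed as percent of parent remaining.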
For orientation: Microsomes from liver hold many membrane-bound enzymes, among them those of drug oxidation.

Data set [11] in a line: Metabolic stability in human liver microsomes assessed as compound remaining at 1 uM after 15 mins. In kind it is ADME. The conditions noted are these: read-out: Stability. An outline of the steps:
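Compound incubated with human liver microsomes for 15 min. Read-out is percent parent remaining.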

Another data set addresses Histamine H3 receptor (Homo sapiens, UniProt Q9Y5N1). In words: Displacement of N-[3H]methylhistamine from human histamine H3 receptor expressed in human SK-N-MC cells after 45 mins. Type of data set: cell-based.

Sequence of Voltage-gated inwardly rectifying potassium channel KCNH2 (Q12809 whole entry): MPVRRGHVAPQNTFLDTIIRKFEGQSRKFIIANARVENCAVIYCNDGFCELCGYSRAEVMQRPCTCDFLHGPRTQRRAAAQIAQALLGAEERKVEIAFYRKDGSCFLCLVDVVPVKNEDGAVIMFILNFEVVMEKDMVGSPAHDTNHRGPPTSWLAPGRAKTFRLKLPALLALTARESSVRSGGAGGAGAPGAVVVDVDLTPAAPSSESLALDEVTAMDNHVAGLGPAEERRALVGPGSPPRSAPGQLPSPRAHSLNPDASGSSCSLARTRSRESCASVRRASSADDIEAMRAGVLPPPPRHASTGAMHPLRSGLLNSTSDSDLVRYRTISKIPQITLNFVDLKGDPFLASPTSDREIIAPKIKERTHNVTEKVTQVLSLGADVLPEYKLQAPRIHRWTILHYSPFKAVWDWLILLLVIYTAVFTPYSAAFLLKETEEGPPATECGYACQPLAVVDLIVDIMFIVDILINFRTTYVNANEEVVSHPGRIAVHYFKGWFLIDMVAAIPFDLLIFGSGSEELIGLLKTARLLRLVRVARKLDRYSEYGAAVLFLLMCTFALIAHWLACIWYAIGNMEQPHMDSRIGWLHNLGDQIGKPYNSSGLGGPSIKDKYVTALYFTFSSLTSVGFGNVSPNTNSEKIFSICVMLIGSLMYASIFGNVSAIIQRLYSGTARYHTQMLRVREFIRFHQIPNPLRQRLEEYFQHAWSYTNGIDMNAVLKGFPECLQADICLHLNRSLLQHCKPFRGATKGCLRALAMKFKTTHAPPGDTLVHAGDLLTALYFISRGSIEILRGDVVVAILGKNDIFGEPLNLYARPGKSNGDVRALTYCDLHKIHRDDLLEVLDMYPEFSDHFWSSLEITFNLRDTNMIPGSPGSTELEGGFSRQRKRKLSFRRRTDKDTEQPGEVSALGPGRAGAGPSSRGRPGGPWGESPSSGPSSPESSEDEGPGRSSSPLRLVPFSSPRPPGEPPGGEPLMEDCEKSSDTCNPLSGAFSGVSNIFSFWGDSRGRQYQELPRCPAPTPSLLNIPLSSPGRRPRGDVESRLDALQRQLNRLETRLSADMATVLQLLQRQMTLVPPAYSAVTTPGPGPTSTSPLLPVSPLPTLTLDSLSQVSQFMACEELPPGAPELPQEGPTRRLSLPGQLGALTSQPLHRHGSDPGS
Sequence of Histamine H3 receptor (Q9Y5N1 whole entry): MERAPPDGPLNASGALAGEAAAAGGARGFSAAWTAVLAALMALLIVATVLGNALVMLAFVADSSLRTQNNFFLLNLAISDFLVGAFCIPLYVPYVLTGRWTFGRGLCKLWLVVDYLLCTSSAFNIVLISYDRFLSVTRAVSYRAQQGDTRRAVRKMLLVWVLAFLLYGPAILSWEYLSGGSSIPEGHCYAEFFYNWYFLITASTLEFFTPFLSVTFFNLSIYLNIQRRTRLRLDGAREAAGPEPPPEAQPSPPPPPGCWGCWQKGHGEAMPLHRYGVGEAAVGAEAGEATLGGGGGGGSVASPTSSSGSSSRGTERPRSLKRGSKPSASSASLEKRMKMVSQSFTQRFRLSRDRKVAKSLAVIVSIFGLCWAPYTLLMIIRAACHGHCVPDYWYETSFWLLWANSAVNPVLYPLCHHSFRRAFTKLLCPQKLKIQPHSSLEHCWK

Turning to `CC(C)N1CCN(C(=O)c2ccc(CN3CCCCC3)cc2)CC1`, the apparent permeability from apical to basolateral (Papp A→B) at 1 h, 10 µM in data set [1] was determined as 124 nm/s. Besides, in [2], the concentration at 1 h was determined as 0.48 µM. In addition, the IC50 in data set [3] was above 30 µM. In [4], the Vd is 39.4 L/kg. In [5], the Activity result is on record as “Not Active”. Besides, in data set [6], the bioavailability was found to be 52%. In [7], the half-life was 20 h. Also, the Papp B→A at 10 µM in data set [8] is 148 nm/s. The Occ with Rattus norvegicus is on record as 90%. The compound further showed a clearance in data set [9] of 1.57 L/h/kg.

As to `O=C(c1ccc(CN2CCOCC2)cc1)N1CCN(C2CCC2)CC1`, the Papp A→B at 1 h, 10 µM in data set [1] was 712 nm/s. For the same compound, the remaining at 0.25 h, 1 µM in data set [10] is 49.6%; in data set [11] it was 85.4%. Also, the concentration at 1 h in data set [2] amounted to 8.1 µM. The compound further showed a concentration for half-maximal inhibition (IC50) in data set [3] above 10 µM. The Vd in [4] is 6.4 L/kg. Further, the Activity result in data set [5] is given as “Not Active”. This compound registered a bioavailability in data set [6] of 85%. This compound showed a half-life in data set [7] of 2.1 h. In addition, the Papp B→A at 10 µM in [8] was found to be 224 nm/s. This compound also came in with an Occ in the data set with Rattus norvegicus of 96%. The same compound registered a Ki at Histamine H3 receptor of 0.0013 µM. Moreover, the clearance in data set [9] was found to be 2.09 L/h/kg.

In [3], `O=C(c1ccc(CN2CCC(F)CC2)cc1)N1CCN(C2CCC2)CC1` returned an IC50 above 10 µM. The Vd in [4] worked out at 20.3 L/kg. In data set [6], the bioavailability is 31%. The same compound had a half-life in [7] of 2.1 h. The clearance in data set [9] is 6.8 L/h/kg.

In the case of `O=C(c1ccc(CN2CCC(F)CC2)cc1)N1CCN(C2CC2)CC1`, the remaining at 0.25 h, 1 µM amounted to 26.8% in data set [10] and 83.6% in [11]. Further, the concentration at 1 h in data set [2] came to 0.54 µM. Moreover, the IC50 in [3] was above 10 µM. In addition, the Vd in data set [4] amounted to 3.9 L/kg. Further, the bioavailability in [6] was found to be 14%. The compound also had a half-life in [7] of 1.1 h. Moreover, in the data set with Rattus norvegicus, the Occ stood at 25%. In data set [9], this compound came in with a clearance of 2.48 L/h/kg.

Usually Papp A→B stands for the apparent permeability from the apical to the basolateral side of a cell layer. The term IC50 denotes the concentration that gives 50% inhibition. A low value points to greater potency. For orientation: bioavailability means the share of a dose that reaches the circulation, judged against a reference dose that is usually intravenous. Low readings indicate poor availability, high ones good availability. The half-life is how long it takes for the measured level to halve. Lower therefore signals fast loss. Usually Papp B→A stands for how fast a substance crosses the layer from the basolateral side. By clearance is commonly meant a measure of how efficiently the substance is removed, as volume per time. What is called Ki is a measure of affinity in units of concentration, obtained from inhibition or displacement. Low values mean tighter binding, high ones weaker binding.

These data come from ChEMBL document CHEMBL3576859, “Novel benzamide-based histamine h3 receptor antagonists: the identification of two candidates for clinical development” (ACS Med Chem Lett, 2015).
